This is an account of results in publication PMC9056854 (RSC Advances, 2020).

The nature of this data set: Thermal denaturation study. The settings on record: 3 μM duplex, 10 mM sodium phosphate (pH 7.0), 100 mM NaCl; relative to siRNA 1. Type of data set: physicochemical. The method, boiled down: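 UV melting of duplexes at 3 μM in 10 mM sodium phosphate (pH 7.0) with 100 mM NaCl, heated at 0.5 °C min−1. ΔTm is the Tm of the peptide-conjugated duplex minus the Tm of the unmodified duplex.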

With “5′-GGCCUUUCACUACUCCUACTTR^E-R8A7-3′ [siRNA 3]”, the “ΔTm [Tm(siRNAmod) − Tm(siRNAunmod)]” value was “+0.5 °C”. With “5′-GGCCUUUCACUACUCCUACTTR^E-R8G7-3′ [siRNA 2]”, the “ΔTm [Tm(siRNAmod) − Tm(siRNAunmod)]” value is “+0.9 °C”.
